From ChEMBL document CHEMBL1795282, “Synthesis, biological evaluation, and docking studies of gigantol analogs as calmodulin inhibitors” (Eur J Med Chem, 2011)
Activity calls are given as the source filed them. No cut-off for these calls is given here.

Legend:
[1] = species on record: Homo sapiens; experiment: Binding affinity to human Calmodulin M124C mutant assessed as extrinsic fluorescence quenching in phosphate buffer at pH 5.1 by mBBr fluorescence assay
How it was run: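 Ca²⁺–hCaM M124C–mBBr biosensor at 5 μM in 100 mM phosphate buffer, pH 5.1, with 10 mM CaCl₂, stirred at 37 °C and titrated with ligand. Excitation was at 381 nm, with emission scanned from 400 to 550 nm. Fractional saturation was taken as y = (F − F₀)/(F∞ − F₀) at 470 nm versus ligand concentration. Apparent constant Km, Emax and Hill coefficient came from a Hill-equation fit.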

[2] = molecular target: Calmodulin-1 (Homo sapiens, UniProt P0DP23); experiment: Inhibition of Calmodulin-dependent PDE1 activity assessed as inorganic phosphate release after 30 min

Row | SMILES | Km [1] [µM] | IC50 [2] [µM] | Activity [1] | inhibition [2]
1 | COc1cc(O)cc(C(=O)/C=C/c2ccc(OC)c(O)c2)c1 | 3.89 | 37.7 | – | –
2 | c1ccc(Cc2ccccc2)cc1 [DIPHENYLMETHANE] | – | 15 | inactive | –
3 | CCOc1ccc(CCc2cc(OC)cc(OC)c2)cc1OC | 9.88 | 18.4 | – | –
4 | c1ccc(COc2ccccc2)cc1 | – | – | inactive | inactive
5 | Oc1cccc(CCCc2ccc3c(c2)OCO3)c1 | 14.2 | 22.9 | – | –
6 | COc1cc(Cc2ccc(O)c(OC)c2)cc(OC)c1 | 33.1 | 54.7 | – | –
7 | COc1cc(CCc2ccc(N(C)C)cc2)cc(OC)c1 | 10 | 36.3 | – | –
8 | Oc1cccc(CCc2ccc3c(c2)OCO3)c1 | 63.8 | 75.9 | – | –
9 | COc1cc(O)cc(C(=O)/C=C/c2ccc(O)c(OC)c2)c1 | 5.31 | 57.3 | – | –
10 | COc1ccc(CCc2cc(O)cc(OC)c2)cc1 | 80 | 9.38 | – | –
11 | COc1cc(O)cc(CCCc2ccc(O)c(OC)c2)c1 | 54.3 | 32.5 | – | –
12 | COc1cc(O)cc(CCc2ccc3c(c2)OCO3)c1 | 45.5 | 31.3 | – | –
13 | COc1ccc(CCc2cc(OC)cc(OC)c2)cc1 | 21.8 | 146 | – | –
14 | COc1ccc(/C=C/C(=O)c2ccc(O)cc2)cc1 | 10.3 | 22.5 | – | –

Second part, the molecule after the results:

Row | Km [1] [µM] | IC50 [2] [µM] | Activity [1] | inhibition [2] | SMILES
15 | 33.8 | 56.1 | – | – | COc1cc(Cc2cccc(OC)c2O)cc(OC)c1
16 | – | – | inactive | inactive | c1ccc(CCc2ccccc2)cc1
17 | 12 | 30.1 | – | – | COc1cc(O)cc(CCc2ccc(N(C)C)cc2)c1
18 | 8.7 | 62.7 | – | – | COc1ccc(CCCc2ccc(O)cc2)cc1
19 | 25.3 | 54.7 | – | – | CCOc1ccc(CCc2cc(O)cc(OC)c2)cc1OC
20 | 58.1 | 46.1 | – | – | CCOc1ccc(CCc2cccc(O)c2)cc1OC
21 | 60.8 | 114 | – | – | COc1cc(O)cc(CCc2ccc(O)c(OC)c2)c1 [GIGANTOL]
